# Data as given in ChEMBL document CHEMBL2163301, “Substrates for efficient fluorometric screening employing the NAD-dependent sirtuin 5 lysine deacylase (KDAC) enzyme” (J Med Chem, 2012).
# Molecular target: NAD-dependent protein deacylase sirtuin-5, mitochondrial (Homo sapiens, UniProt Q9NXA8)
# Test: Inhibition of SIRT5
# Procedure, shortened: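 Recombinant SIRT5 at 50 ng/well (~30 nM, 50 μL) with succinyllysine AMC substrate and NAD in Tris-Cl pH 8.0/BSA buffer. Inhibitor dilutions were prepared in assay buffer from DMSO stocks. IC50 from nonlinear regression of dose–response, two assays in duplicate.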
# Sequence of NAD-dependent protein deacylase sirtuin-5, mitochondrial (Q9NXA8 whole entry): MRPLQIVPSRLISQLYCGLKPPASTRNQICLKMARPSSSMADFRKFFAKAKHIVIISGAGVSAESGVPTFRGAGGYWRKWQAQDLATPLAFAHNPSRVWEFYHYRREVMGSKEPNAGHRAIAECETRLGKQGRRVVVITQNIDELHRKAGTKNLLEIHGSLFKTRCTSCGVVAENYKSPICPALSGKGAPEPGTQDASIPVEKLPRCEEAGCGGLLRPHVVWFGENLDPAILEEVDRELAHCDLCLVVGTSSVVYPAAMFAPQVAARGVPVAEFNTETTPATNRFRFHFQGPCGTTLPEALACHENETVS
row,IC50,SMILES
1,> 100 µM,O=C(O)CCCc1ccccc1
2,> 100 µM,N#C/C(=C\c1ccc(-c2cc(Cl)ccc2Cl)o1)C(=O)Nc1cccc2ncccc12
3,> 100 µM,CC(NC(=O)c1ccccc1/N=C/c1c(O)ccc2ccccc12)c1ccccc1 (centres undefined) [SIRTINOL]
4,> 100 µM,O=C(CCCCCCC(=O)Nc1ccccc1)NO [VORINOSTAT]
